The results in this text go back to ChEMBL document CHEMBL4732196, “Structural optimization towards promising β-methyl-4-acrylamido quinoline derivatives as PI3K/mTOR dual inhibitors for anti-cancer therapy: The in vitro and in vivo biological evaluation” (Eur J Med Chem, 2021).

Experiment [1] has as its target Serine/threonine-protein kinase mTOR (Homo sapiens, UniProt P42345). Put plainly: Inhibition of recombinant human N-terminal FLAG-tagged mTOR (1362 to end amino acids) using ULight-4E-BP1 as substrate incubated for 1 hr by LANCE Ultra assay. Background: TR-FRET usually uses a lanthanide donor and a delayed reading to cut background.
The target in experiment [2] is Phosphatidylinositol 4,5-bisphosphate 3-kinase catalytic subunit beta isoform (Homo sapiens, UniProt P42338). Put plainly: Inhibition of PI3Kbeta (unknown origin) using PIP2 as substrate measured after 1 hr by ADP-glo assay.
The target of experiment [3] is T1, Phosphatidylinositol 4,5-bisphosphate 3-kinase catalytic subunit gamma isoform (Homo sapiens, UniProt P48736). Briefly: Inhibition of recombinant human full-length His-tagged PI3Kgamma expressed in baculovirus expression system using PIP2 as substrate measured after 1 hr by ADP-glo assay. (ADP-Glo turns the ADP formed in a reaction into a luminescent signal.)
The target of experiment [4] is BMP-2-inducible protein kinase (Homo sapiens) (UniProt Q9NSY1). Put plainly: Inhibition of human partial length BIKE (S34 to N329 residues) expressed in bacterial system assessed as residual activity at 10 uM by kinome scan method relative to control. The method, boiled down:
(§1)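 KINOMEscan binding assay, test compound at 10 μM against a 52-kinase panel. % Ctrl = (compound signal − positive control signal)/(negative control signal − positive control signal) × 100, with DMSO as negative control (100%) and a positive control (0%).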

Experiment [5] deals with Mitotic checkpoint serine/threonine-protein kinase BUB1 (Homo sapiens) (UniProt O43683). Briefly: Inhibition of human partial length BUB1 (Q724 to K1085 residues) expressed in bacterial system assessed as residual activity at 10 uM by kinome scan method relative to control. The method, boiled down: as §1
In experiment [6] the target is Cyclin-dependent kinase 11B (Homo sapiens) (UniProt P21127). Put plainly: Inhibition of human partial length CDC2L1 (P353 to G692 residues) expressed in bacterial system assessed as residual activity at 10 uM by kinome scan method relative to control. The method, boiled down: as §1
Experiment [7] deals with Cyclin-dependent kinase 19 (Homo sapiens) (UniProt Q9BWU1). Briefly: Inhibition of human partial length CDK11 (M1 to N360 residues) expressed in bacterial system assessed as residual activity at 10 uM by kinome scan method relative to control. The method, boiled down:
as §1

Experiment [8] concerns the target Cyclin-dependent kinase 8 (Homo sapiens) (UniProt P49336). Briefly: Inhibition of human partial length CDK8 (M1 to T360 residues) expressed in bacterial system assessed as residual activity at 10 uM by kinome scan method relative to control. The method, boiled down: as §1
Experiment [9] concerns the target Cyclin-dependent kinase-like 1 (Homo sapiens) (UniProt Q00532). Put plainly: Inhibition of human partial length CDKL1 (M1 to I358 residues) expressed in bacterial system assessed as residual activity at 10 uM by kinome scan method relative to control. Put shortly: as §1
The target in experiment [10] is Ephrin type-B receptor 6 (Homo sapiens) (UniProt O15197). Briefly: Inhibition of human partial length EPHB6 (Q634 to P948 residues) expressed in mammalian expression system assessed as residual activity at 10 uM by kinome scan method relative to control. The method, boiled down: as §1
The target of experiment [11] is Mitogen-activated protein kinase 6 (Homo sapiens) (UniProt Q16659). Briefly: Inhibition of human partial length ERK3 (M1 to P413 residues) expressed in bacterial expression system assessed as residual activity at 10 uM by kinome scan method relative to control. The method, boiled down: as §1
In experiment [12] the target is Mitogen-activated protein kinase 4 (Homo sapiens) (UniProt P31152). Put plainly: Inhibition of human partial length ERK4 (M1 to L365 residues) expressed in mammalian expression system assessed as residual activity at 10 uM by kinome scan method relative to control. The method, boiled down: as §1
The target in experiment [13] is Serine/threonine-protein kinase/endoribonuclease IRE1 (Homo sapiens) (UniProt O75460). Briefly: Inhibition of human partial length ERN1 (S551 to E852 residues) expressed in mammalian expression system assessed as residual activity at 10 uM by kinome scan method relative to control. Put shortly: as §1
Experiment [14] addresses Interleukin-1 receptor-associated kinase 3 (Homo sapiens) (UniProt Q9Y616). Briefly: Inhibition of human partial length IRAK3 (V147 to E596 residues) expressed in bacterial expression system assessed as residual activity at 10 uM by kinome scan method relative to control. The method, boiled down:
as §1

Experiment [15] has as its target Mitogen-activated protein kinase kinase kinase 15 (Homo sapiens) (UniProt Q6ZN16). Put plainly: Inhibition of human partial length MAP3K15 (T625 to L932 residues) expressed in bacterial expression system assessed as residual activity at 10 uM by kinome scan method relative to control. Put shortly:
as §1

In experiment [16] the target is Dual specificity mitogen-activated protein kinase kinase 5 (Homo sapiens) (UniProt Q13163). Briefly: Inhibition of human partial length MEK5 (L98 to P448 residues) expressed in mammalian expression system assessed as residual activity at 10 uM by kinome scan method relative to control. The method, boiled down:
as §1

For experiment [17], the target named is Cyclin-dependent kinase 17 (Homo sapiens) (UniProt Q00537). Put plainly: Inhibition of human full length PCTK2 (M1 to F523 residues) expressed in bacterial expression system assessed as residual activity at 10 uM by kinome scan method relative to control. The method, boiled down: as §1
In experiment [18] the target is Phosphatidylinositol 3-kinase C2 domain-containing subunit gamma (Homo sapiens) (UniProt O75747). Briefly: Inhibition of human partial length PIK3C2G (M1 to I1446 residues) expressed in mammalian expression system assessed as residual activity at 10 uM by kinome scan method relative to control. Put shortly:
as §1

The target of experiment [19] is T1, Phosphatidylinositol 4,5-bisphosphate 3-kinase catalytic subunit gamma isoform. Put plainly: Inhibition of human partial length PIK3CG (S144 to A1102 residues) expressed in mammalian expression system assessed as residual activity at 10 uM by kinome scan method relative to control. Put shortly: (§2)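 KINOMEscan competitive binding screen at 10 μM test compound against a 52-kinase panel. Output is % Ctrl = (test signal − positive control signal)/(negative control signal − positive control signal) × 100. DMSO is the negative control (100%) and the positive control is set to 0%.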

The target of experiment [20] is Membrane-associated tyrosine- and threonine-specific cdc2-inhibitory kinase (Homo sapiens) (UniProt Q99640). Briefly: Inhibition of human partial length PKMYT1 (A88 to G366 residues) expressed in bacterial expression system assessed as residual activity at 10 uM by kinome scan method relative to control. Put shortly: as §2
Experiment [21] concerns the target Receptor-interacting serine/threonine-protein kinase 4 (Homo sapiens) (UniProt P57078). Put plainly: Inhibition of human partial length RIPK4 (M1 to V303 residues) expressed in mammalian expression system assessed as residual activity at 10 uM by kinome scan method relative to control. Put shortly:
as §2

Another experiment relates to U87. Put plainly: Inhibition of PI3K in human U87MG cells assessed as suppression of phosphorylation of AKT at Ser473 residue at 25 nM after 3 hrs by Western blot analysis. In kind it is cell-based. Put shortly:
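U87MG cells seeded at 1×10^6 per well, incubated overnight at 37 °C, 5% CO₂, then treated at various concentrations for 3 h at 37 °C. Western blot for phospho-Akt (Ser473, Thr308), phospho-S6 (Ser235/236) and phospho-4E-BP1 (Thr37/46), with GAPDH as internal control. Bands quantified as mean ± SD, n = 3 biological replicates, versus untreated cells.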
On the technique in general: Immunoblotting shows a protein as a band on a membrane.

Active and inactive are the calls of the source. No cut-off for these calls is given here.

Chain of Cyclin-dependent kinase 8 (Homo sapiens) (P49336 whole entry, the tested form may be a part): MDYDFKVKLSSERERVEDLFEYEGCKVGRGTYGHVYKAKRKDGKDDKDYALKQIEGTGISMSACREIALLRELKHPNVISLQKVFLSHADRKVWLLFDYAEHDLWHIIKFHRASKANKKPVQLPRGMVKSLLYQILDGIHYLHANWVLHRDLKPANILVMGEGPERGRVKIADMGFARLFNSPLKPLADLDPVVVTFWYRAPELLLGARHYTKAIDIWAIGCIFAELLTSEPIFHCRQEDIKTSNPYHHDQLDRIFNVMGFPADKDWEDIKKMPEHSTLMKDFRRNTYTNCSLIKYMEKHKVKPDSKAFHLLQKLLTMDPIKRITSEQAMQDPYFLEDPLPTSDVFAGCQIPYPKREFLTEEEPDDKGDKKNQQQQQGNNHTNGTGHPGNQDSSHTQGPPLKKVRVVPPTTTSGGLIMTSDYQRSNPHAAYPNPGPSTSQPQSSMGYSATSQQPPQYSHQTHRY
Chain of Cyclin-dependent kinase 17 (Homo sapiens) (Q00537 whole entry, looked up, the tested form may be a part): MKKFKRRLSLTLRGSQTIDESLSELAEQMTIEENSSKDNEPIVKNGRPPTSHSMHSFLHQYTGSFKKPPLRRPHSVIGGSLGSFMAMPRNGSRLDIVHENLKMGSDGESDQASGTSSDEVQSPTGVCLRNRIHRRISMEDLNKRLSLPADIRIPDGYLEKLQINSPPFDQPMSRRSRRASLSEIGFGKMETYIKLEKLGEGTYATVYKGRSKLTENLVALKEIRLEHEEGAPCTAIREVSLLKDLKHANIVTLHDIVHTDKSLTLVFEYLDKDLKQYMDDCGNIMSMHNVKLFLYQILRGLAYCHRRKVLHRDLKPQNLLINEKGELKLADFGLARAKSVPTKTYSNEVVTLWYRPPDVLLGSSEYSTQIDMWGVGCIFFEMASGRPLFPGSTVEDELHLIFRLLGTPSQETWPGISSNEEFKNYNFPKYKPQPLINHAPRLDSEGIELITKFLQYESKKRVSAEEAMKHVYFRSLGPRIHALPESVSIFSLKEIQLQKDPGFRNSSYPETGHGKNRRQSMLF
Chain of Interleukin-1 receptor-associated kinase 3 (Homo sapiens) (Q9Y616 whole entry, the tested form may be a part): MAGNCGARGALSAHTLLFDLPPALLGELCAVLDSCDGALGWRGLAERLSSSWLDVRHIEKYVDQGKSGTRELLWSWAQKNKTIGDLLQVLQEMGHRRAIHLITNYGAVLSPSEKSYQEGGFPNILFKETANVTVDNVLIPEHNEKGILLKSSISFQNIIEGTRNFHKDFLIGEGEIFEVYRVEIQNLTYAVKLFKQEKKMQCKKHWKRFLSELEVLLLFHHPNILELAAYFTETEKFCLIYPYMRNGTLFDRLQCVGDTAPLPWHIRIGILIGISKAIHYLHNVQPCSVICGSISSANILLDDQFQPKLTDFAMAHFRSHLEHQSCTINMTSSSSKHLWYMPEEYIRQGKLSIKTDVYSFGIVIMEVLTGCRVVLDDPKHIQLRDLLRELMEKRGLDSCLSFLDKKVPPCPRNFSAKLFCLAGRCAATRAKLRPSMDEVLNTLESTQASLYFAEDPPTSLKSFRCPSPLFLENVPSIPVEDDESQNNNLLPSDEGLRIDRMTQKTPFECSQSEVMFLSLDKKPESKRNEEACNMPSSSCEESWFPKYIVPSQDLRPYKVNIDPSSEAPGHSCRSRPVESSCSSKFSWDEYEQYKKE
Chain of Dual specificity mitogen-activated protein kinase kinase 5 (Homo sapiens) (Q13163 whole entry, the tested form may be a part): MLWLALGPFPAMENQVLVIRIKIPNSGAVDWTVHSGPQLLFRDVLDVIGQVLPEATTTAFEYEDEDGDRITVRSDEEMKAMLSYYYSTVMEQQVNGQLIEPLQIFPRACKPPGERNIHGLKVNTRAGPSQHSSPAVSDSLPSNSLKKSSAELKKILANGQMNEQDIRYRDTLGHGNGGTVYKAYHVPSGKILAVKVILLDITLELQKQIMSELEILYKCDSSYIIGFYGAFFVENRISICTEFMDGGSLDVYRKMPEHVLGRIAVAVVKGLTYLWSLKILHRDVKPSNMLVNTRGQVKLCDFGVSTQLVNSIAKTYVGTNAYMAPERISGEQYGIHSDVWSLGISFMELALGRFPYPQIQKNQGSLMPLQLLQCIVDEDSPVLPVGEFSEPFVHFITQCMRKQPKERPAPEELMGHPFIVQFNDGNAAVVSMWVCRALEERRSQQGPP
Chain of Receptor-interacting serine/threonine-protein kinase 4 (Homo sapiens) (P57078 whole entry, the tested form may be a part): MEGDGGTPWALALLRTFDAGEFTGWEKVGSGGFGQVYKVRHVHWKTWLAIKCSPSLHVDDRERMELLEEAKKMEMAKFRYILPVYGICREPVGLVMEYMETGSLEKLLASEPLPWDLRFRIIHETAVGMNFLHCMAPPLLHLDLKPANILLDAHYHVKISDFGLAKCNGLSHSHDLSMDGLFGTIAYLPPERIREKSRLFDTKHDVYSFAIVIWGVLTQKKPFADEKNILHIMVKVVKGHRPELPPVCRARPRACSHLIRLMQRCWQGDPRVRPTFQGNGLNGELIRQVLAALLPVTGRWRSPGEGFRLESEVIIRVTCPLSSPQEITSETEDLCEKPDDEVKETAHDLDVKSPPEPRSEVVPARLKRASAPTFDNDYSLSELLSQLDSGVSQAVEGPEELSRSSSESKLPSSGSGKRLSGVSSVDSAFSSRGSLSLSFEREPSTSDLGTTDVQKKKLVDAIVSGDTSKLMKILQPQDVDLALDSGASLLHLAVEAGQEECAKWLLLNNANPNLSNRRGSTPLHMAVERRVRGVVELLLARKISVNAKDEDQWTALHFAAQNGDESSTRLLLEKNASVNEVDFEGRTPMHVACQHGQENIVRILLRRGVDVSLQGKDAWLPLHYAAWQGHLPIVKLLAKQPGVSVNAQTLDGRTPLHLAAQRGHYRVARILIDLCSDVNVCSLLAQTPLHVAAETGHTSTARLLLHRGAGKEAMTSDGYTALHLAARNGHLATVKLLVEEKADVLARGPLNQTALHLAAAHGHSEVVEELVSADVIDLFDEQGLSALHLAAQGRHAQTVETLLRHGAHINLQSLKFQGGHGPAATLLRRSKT
Chain of Phosphatidylinositol 3-kinase C2 domain-containing subunit gamma (Homo sapiens) (O75747 whole entry, the tested form may be a part): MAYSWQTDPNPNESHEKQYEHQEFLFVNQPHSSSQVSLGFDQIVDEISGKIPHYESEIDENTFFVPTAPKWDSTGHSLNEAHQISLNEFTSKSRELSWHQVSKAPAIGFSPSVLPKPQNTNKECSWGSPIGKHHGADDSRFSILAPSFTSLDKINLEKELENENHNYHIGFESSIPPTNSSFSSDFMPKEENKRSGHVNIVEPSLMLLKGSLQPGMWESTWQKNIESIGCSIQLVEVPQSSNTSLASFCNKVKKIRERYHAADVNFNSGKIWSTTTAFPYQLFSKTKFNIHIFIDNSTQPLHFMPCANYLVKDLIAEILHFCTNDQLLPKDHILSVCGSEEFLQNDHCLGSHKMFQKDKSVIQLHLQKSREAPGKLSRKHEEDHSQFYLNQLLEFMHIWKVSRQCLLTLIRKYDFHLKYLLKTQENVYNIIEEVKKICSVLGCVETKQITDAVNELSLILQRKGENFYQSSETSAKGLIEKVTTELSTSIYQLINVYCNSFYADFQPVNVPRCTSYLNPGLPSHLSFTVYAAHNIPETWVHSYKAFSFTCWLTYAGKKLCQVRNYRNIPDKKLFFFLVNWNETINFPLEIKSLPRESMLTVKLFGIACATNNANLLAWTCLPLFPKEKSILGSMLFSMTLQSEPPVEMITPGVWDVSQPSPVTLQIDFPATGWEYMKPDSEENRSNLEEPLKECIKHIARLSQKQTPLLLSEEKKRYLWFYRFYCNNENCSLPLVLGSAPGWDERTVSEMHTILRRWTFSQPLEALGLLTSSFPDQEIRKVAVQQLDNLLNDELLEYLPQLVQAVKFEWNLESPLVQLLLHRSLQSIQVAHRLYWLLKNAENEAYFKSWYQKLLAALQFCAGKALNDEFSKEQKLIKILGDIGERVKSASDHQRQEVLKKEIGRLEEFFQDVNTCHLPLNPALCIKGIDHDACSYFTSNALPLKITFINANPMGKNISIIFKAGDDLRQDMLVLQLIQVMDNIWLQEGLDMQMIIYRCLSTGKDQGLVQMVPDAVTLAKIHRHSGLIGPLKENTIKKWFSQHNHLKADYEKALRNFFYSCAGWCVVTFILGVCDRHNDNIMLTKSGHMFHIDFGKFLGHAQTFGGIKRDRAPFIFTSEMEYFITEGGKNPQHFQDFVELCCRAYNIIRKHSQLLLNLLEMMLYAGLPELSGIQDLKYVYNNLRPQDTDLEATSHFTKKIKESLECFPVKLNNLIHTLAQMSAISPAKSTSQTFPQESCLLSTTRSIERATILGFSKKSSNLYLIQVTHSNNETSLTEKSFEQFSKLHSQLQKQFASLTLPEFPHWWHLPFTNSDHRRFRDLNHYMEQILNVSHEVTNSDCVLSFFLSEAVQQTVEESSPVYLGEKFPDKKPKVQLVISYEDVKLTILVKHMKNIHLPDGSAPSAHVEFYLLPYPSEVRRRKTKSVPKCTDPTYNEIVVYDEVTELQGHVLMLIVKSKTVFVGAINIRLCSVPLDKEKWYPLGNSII
Chain of Cyclin-dependent kinase-like 1 (Homo sapiens) (Q00532 whole entry, the tested form may be a part): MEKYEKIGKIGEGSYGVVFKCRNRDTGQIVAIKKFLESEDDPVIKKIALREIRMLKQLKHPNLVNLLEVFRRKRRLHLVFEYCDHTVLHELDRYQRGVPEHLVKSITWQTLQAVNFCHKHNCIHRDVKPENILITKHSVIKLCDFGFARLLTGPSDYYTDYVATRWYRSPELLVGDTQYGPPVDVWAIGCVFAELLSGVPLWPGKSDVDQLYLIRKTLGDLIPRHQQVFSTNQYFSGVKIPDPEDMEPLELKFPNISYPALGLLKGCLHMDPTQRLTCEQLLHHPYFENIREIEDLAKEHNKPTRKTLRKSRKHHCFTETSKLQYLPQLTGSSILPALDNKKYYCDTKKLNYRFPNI

As a reminder, the IC50 is the midpoint of a concentration-inhibition curve. With `COc1ncc(-c2ccc3nccc(/C(C)=C/C(=O)N4CCN(C)CC4)c3c2)cc1NS(=O)(=O)c1ccc(F)cc1F`, the figures for the IC50 in [1], in experiment [2] and in [3] were 5 nM, 0.67 nM and 1.3 nM, respectively. Besides, the Activity in experiment [4] was 49%; in [5], 91%; in [6], 93%; in experiment [7], 95%; in experiment [8], 96%; in [9] it was 82%. Moreover, the Activity in experiment [10] was 11%; in experiment [11], 78%; in experiment [12], 100%; in [13], 54%; in experiment [14], 24%; in experiment [15], 45%. Besides, the Activity in [16] turned out to be 63%; in [17], 100%; in experiment [18], 0%; in experiment [19] it was 0%; in experiment [20] it was 70%; in [21] it was 82%. Moreover, in the experiment with U87, the inhibition result was “Active”.
